Data on 1 compound can be found in ChEMBL document CHEMBL4354843, “Structure-Based Design of a Potent and Selective Covalent Inhibitor for SRC Kinase That Targets a P-Loop Cysteine” (J Med Chem, 2020).

Assay [1] has as its target Vascular endothelial growth factor receptor 2 (Homo sapiens) (UniProt P35968). Briefly: Binding affinity to wild-type human partial length VEGFR2 (R787 to P1253 residues) expressed in mammalian expression system assessed as residual binding level at 1 uM by Kinomescan method relative to control. Summed up:
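Active site-directed competition binding panel (KinomeScan, 468 kinases). Test compound at 1 μM. Read-out is kinase binding remaining versus DMSO control, expressed as percent of control. Scores above 35% are treated as weak binding.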

Assay [2] addresses Serine/threonine-protein kinase D1 (Homo sapiens) (UniProt Q15139). Description: Binding affinity to wild-type human partial length PRKD1 (G551 to E870 residues) expressed in bacterial expression system assessed as residual binding level at 1 uM by Kinomescan method relative to control.
Assay [3] concerns the target Cyclin-dependent kinase 18 (Homo sapiens) (UniProt Q07002). Description: Binding affinity to wild-type human full length PCTK3 (M3 to F474 residues) expressed in bacterial expression system assessed as residual binding level at 1 uM by Kinomescan method relative to control. In outline: (§1)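 KinomeScan, an active site-directed competition binding panel of 468 kinases. The test compound was at 1 μM. The readout is remaining kinase binding as a percentage of the DMSO control. Scores above 35% were treated as weak binding and not listed.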

In assay [4] the target is Non-receptor tyrosine-protein kinase TYK2 (Homo sapiens) (UniProt P29597). Briefly: Binding affinity to wild-type human partial length TYK2 JH2 pseudokinase domain (G556 to D888 residues) expressed in mammalian expression system assessed as residual binding level at 1 uM by Kinomescan method relative to control.
Assay [5] has as its target Ribosomal protein S6 kinase alpha-3 (Homo sapiens) (UniProt P51812). Description: Binding affinity to wild-type human partial length N- terminal RSK2 kinase domain 1 (M1 to D394 residues) expressed in mammalian expression system assessed as residual binding level at 1 uM by Kinomescan method relative to control.
Assay [6] has as its target Cyclin-dependent kinase-like 2 (Homo sapiens) (UniProt Q92772). Description: Binding affinity to wild-type human partial length CDKL2 (M1 to D327 residues) expressed in bacterial expression system assessed as residual binding level at 1 uM by Kinomescan method relative to control.
Assay [7] concerns the target Ankyrin repeat and protein kinase domain-containing protein 1 (Homo sapiens) (UniProt Q8NFD2). Description: Binding affinity to wild-type human partial length ANKK1 (M1 to A305 residues) expressed in mammalian expression system assessed as residual binding level at 1 uM by Kinomescan method relative to control. Summed up: as §1
For assay [8], the target named is Mitogen-activated protein kinase kinase kinase kinase 2 (Homo sapiens) (UniProt Q12851). Description: Binding affinity to wild-type human partial length MAP4K2 (M1 to G318 residues) expressed in mammalian expression system assessed as residual binding level at 1 uM by Kinomescan method relative to control.
Assay [9] has as its target Cytoplasmic tyrosine-protein kinase BMX (Homo sapiens) (UniProt P51813). Description: Binding affinity to wild-type human full length BMX (M1 to H675 residues) expressed in bacterial expression system assessed as residual binding level at 1 uM by Kinomescan method relative to control. Summed up:
as §1

The target in assay [10] is Calcium/calmodulin-dependent protein kinase type 1 (Homo sapiens) (UniProt Q14012). Description: Binding affinity to wild-type human full length CAMK1 (M1 to L370 residues) expressed in bacterial expression system assessed as residual binding level at 1 uM by Kinomescan method relative to control. In outline: (§2)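 Active-site-directed KinomeScan competition binding panel covering 468 kinases, compound tested at 1 μM. Each readout is the kinase signal remaining with compound, expressed as a percentage of the DMSO control. […]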

Assay [11] addresses Tyrosine-protein kinase Srms (Homo sapiens) (UniProt Q9H3Y6). Briefly: Binding affinity to wild-type human partial length SRMS (L208 to P488 residues) expressed in mammalian expression system assessed as residual binding level at 1 uM by Kinomescan method relative to control.
Assay [12] concerns eIF-2-alpha kinase GCN2 (Homo sapiens), Q9P2K8 [S808G]. Description: Binding affinity to wild-type human partial length GCN2 kinase domain 2 (R585 to T1018 residues) S808G mutant expressed in bacterial expression system assessed as residual binding level at 1 uM by Kinomescan method relative to control.
In assay [13] the target is Activin receptor type-1-like (Homo sapiens) (UniProt P37023). Description: Binding affinity to wild-type human ACVRL1 (L164 to Q503 residues) expressed in bacterial expression system assessed as residual binding level at 1 uM by Kinomescan method relative to control. In outline: as §2
Assay [14] addresses Wee1-like protein kinase 2 (Homo sapiens) (UniProt P0C1S8). Description: Binding affinity to wild-type human partial length WEE2 (M204 to K492 residues) expressed in bacterial expression system assessed as residual binding level at 1 uM by Kinomescan method relative to control.
Assay [15] has as its system HCC827. Briefly: Antiproliferative activity against human HCC827 cells assessed as reduction in cell viability incubated for 72 hrs by cell-titer glo assay. Conditions: HCC827, 72 h.
Assay [16] addresses Protein kinase C iota type (Homo sapiens) (UniProt P41743). Briefly: Binding affinity to wild-type human partial length PRKCI (H215 to V587 residues) expressed in mammalian expression system assessed as residual binding level at 1 uM by Kinomescan method relative to control. In outline:
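Active-site-directed competition binding panel of 468 kinases (KinomeScan), compound at 1 μM. The read-out is kinase remaining bound, given as a percentage of the DMSO control. […]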

Assay [17] deals with Serine/threonine-protein kinase Sgk1 (Homo sapiens) (UniProt O00141). Briefly: Binding affinity to wild-type human partial length SGK (I60 to L431 residues) expressed in mammalian expression system assessed as residual binding level at 1 uM by Kinomescan method relative to control.
Assay [18] relates to Epidermal growth factor receptor (Homo sapiens), P00533 [L858R,T790M]. Description: Binding affinity to human partial length EGFR L858R/T790M double mutant (R669 to V1011 residues) expressed in mammalian expression system assessed as residual binding level at 1 uM by Kinomescan method relative to control. In outline: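 KinomeScan active site-directed competition binding panel (468 kinases), compound tested at 1 μM. Result expressed as remaining kinase signal versus DMSO control (percent of control).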

Assay [19] deals with Serine/threonine-protein kinase Nek2 (Homo sapiens) (UniProt P51955). Briefly: Binding affinity to wild-type human partial length NEK2 (M1 to K309 residues) expressed in bacterial expression system assessed as residual binding level at 1 uM by Kinomescan method relative to control.
In assay [20] the target is Activin receptor type-1 (Homo sapiens) (UniProt Q04771). Briefly: Binding affinity to wild-type human ACVR1 (C188 to C509 residues) expressed in bacterial expression system assessed as residual binding level at 1 uM by Kinomescan method relative to control. Summed up: as §2
Assay [21] deals with Ephrin type-A receptor 2 (Homo sapiens) (UniProt P29317). Briefly: Binding affinity to wild-type human partial length EPHA2 (T593 to V891 residues) expressed in bacterial expression system assessed as residual binding level at 1 uM by Kinomescan method relative to control.

Sequence of Protein kinase C iota type (Homo sapiens) (P41743 whole entry, the tested form may be a part): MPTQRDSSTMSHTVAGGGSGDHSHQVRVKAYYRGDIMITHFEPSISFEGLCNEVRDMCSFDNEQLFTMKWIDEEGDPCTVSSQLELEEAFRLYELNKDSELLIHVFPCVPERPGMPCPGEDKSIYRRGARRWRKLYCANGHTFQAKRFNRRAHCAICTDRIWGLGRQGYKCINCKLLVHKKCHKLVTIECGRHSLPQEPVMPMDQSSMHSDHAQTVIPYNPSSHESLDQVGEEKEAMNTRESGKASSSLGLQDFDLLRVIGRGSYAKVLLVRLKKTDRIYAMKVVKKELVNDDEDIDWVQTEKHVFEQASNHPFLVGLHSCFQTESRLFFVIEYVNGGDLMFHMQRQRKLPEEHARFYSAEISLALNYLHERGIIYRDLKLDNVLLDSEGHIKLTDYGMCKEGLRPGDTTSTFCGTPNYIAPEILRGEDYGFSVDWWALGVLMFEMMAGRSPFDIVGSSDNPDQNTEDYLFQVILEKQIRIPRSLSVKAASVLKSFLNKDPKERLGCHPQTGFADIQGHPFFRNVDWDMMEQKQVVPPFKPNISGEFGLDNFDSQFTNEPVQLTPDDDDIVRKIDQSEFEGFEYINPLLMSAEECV
Sequence of Serine/threonine-protein kinase D1 (Homo sapiens) (Q15139 whole entry, the tested form may be a part): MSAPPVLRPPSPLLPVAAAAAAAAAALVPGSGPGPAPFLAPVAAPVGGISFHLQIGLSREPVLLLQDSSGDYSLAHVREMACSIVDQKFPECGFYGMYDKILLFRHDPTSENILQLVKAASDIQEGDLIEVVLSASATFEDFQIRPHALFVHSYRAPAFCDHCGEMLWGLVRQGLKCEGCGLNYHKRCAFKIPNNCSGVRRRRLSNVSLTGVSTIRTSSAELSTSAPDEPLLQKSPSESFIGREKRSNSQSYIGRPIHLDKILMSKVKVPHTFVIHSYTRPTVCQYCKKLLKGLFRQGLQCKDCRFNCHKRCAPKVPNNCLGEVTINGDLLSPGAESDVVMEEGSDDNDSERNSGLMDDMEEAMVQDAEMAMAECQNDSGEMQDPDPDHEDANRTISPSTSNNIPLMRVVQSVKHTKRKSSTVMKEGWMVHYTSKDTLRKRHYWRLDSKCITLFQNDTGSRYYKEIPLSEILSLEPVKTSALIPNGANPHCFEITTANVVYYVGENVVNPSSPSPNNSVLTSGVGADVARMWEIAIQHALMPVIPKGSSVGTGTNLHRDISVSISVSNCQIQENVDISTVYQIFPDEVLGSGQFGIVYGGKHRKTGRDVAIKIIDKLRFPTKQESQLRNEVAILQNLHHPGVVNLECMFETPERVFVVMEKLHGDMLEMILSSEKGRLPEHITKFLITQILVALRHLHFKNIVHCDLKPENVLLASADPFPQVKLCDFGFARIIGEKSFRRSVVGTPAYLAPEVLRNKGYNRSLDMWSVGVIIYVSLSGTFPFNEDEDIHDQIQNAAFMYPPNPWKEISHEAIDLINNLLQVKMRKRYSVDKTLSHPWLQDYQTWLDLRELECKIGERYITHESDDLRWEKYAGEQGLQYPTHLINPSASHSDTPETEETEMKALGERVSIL
Sequence of Cyclin-dependent kinase 18 (Homo sapiens) (Q07002 whole entry, the tested form may be a part): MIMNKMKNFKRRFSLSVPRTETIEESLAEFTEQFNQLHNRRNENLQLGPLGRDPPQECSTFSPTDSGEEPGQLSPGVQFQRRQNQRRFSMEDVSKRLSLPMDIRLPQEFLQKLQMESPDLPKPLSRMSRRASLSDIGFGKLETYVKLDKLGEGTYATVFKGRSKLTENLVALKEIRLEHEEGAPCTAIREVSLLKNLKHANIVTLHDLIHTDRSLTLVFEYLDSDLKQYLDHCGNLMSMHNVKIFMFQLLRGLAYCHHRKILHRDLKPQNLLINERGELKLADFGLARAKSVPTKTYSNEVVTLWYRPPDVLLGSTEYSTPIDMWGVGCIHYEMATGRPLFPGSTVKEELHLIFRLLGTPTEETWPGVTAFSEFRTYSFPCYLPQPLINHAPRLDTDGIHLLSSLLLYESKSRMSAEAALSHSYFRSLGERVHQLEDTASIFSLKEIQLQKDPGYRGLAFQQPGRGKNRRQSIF
Sequence of Cyclin-dependent kinase-like 2 (Homo sapiens) (Q92772 whole entry, the tested form may be a part): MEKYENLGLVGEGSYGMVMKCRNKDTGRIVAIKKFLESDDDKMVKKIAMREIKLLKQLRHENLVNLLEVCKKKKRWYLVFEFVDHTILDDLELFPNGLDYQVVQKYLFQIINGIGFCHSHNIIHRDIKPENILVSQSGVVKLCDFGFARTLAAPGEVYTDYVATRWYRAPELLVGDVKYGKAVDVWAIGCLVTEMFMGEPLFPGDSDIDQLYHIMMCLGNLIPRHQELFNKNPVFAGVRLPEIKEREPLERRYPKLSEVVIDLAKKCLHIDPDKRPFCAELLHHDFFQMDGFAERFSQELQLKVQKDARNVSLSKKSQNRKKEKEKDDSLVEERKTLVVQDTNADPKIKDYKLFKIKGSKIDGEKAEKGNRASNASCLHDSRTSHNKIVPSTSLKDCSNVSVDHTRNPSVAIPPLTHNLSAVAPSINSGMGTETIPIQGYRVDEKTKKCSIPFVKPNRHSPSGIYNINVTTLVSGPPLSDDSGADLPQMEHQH
Sequence of Calcium/calmodulin-dependent protein kinase type 1 (Homo sapiens) (Q14012 whole entry, looked up, the tested form may be a part): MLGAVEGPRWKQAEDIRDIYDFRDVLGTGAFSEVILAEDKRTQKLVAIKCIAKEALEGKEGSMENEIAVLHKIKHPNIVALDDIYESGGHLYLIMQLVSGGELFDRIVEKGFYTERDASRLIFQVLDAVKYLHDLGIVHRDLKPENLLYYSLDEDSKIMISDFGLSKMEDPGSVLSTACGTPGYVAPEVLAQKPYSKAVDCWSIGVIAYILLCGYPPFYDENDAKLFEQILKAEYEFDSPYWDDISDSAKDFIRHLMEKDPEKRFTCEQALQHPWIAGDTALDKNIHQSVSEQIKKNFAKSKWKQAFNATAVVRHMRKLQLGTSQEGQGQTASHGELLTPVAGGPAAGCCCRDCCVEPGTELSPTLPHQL
Sequence of Mitogen-activated protein kinase kinase kinase kinase 2 (Homo sapiens) (Q12851 whole entry, the tested form may be a part): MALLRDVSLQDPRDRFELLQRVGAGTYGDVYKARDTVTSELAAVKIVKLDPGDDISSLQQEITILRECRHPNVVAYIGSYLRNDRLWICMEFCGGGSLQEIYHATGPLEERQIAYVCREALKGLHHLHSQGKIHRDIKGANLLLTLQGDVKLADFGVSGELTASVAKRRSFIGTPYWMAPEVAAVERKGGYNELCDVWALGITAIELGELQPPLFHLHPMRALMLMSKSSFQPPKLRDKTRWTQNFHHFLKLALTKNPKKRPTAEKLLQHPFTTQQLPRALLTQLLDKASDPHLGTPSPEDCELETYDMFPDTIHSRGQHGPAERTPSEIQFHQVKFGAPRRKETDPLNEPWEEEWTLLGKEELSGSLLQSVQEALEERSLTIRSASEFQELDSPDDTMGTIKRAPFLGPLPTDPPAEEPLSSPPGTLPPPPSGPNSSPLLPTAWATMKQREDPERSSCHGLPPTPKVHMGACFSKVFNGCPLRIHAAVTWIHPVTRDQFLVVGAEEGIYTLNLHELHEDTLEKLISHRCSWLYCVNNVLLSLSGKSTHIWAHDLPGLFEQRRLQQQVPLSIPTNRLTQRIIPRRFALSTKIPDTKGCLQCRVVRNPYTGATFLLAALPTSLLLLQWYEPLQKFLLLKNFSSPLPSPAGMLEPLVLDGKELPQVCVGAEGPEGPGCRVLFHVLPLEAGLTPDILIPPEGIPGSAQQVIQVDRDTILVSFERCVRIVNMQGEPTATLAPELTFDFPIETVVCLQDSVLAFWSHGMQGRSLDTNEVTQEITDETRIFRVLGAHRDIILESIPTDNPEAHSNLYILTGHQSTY
Sequence of Ankyrin repeat and protein kinase domain-containing protein 1 (Homo sapiens) (Q8NFD2 whole entry, the tested form may be a part): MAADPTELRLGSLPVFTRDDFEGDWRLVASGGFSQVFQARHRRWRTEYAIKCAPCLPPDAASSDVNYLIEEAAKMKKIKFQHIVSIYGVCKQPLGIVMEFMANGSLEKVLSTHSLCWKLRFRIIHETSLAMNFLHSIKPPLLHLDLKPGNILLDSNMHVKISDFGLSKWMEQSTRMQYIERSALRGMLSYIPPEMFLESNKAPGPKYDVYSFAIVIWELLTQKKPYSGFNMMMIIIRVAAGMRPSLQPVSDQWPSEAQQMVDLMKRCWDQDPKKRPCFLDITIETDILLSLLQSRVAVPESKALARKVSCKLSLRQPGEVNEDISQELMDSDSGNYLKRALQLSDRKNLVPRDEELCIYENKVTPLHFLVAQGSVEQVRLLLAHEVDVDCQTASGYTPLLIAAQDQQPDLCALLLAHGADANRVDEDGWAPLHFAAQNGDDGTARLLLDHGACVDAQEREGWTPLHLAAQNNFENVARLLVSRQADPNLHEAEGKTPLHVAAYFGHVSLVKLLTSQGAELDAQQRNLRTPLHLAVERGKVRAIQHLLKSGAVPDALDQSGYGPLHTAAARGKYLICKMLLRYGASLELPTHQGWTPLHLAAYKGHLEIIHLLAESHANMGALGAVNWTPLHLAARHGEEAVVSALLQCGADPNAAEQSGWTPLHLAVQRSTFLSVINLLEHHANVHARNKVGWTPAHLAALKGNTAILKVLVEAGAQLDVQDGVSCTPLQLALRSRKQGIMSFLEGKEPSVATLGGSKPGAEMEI
Sequence of Serine/threonine-protein kinase Nek2 (Homo sapiens) (P51955 whole entry, the tested form may be a part): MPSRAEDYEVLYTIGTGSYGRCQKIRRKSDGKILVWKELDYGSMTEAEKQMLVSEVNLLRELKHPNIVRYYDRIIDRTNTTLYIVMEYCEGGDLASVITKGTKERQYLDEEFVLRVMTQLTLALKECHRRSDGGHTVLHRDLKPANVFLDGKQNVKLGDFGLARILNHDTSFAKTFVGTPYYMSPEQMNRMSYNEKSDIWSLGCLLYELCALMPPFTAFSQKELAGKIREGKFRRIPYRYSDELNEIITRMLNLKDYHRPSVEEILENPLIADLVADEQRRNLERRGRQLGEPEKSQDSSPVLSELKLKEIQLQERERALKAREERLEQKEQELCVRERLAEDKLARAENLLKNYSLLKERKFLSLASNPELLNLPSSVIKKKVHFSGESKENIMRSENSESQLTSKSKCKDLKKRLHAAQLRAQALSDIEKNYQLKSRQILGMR

The IC50 is the point on the concentration scale where inhibition reaches its midpoint. Turning to `C=CC(=O)Nc1ccccc1Nc1nc(Nc2ccc(N3CCN(C)CC3)cc2)ncc1C(=O)Nc1c(C)cccc1Cl`, the Activity in [1] turned out to be 94%; in assay [2] it was 100%; in [3], 98%; in assay [4], 100%; in assay [5], 75%; in assay [6] it was 100%. The Activity in assay [7] is 98%; in [8] it was 100%; in assay [9] it was 48%; in assay [10], 100%; in assay [11], 87%; in assay [12], 87%. The Activity was 100% in assay [13]; 100% in assay [14]; 94% in assay [16]; 95% in assay [17]; 100% in assay [18]; 100% in assay [19]. Moreover, the Activity in assay [20] and in assay [21] was 100% throughout. In [15], the IC50 was 500 nM.
